Activity calls are given as the source filed them.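 Rule for the calls, unless noted: active = GFP response above 150% of the DMSO level; inconclusive = fewer than 70 events counted for a yeast strain; inactive = the rest.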

In PubChem BioAssay one finds GFP response vs DMSO, GFP response relative to DMSO and GFP response, % of DMSO data, which are given here for 14 molecules.

A short description of assay [1]: hit retest on RPL19A-GFP reporter strain – cell-based, S. cerevisiae, flow cytometry, cherry picks, mother/daughter gates, confirmation (AID 2270;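 active = GFP response below 50% of the DMSO control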). The note with it: 3 h, at 10 µM, stronger effect = lower value, 100 = same GFP as DMSO wells.
The nature of assay [2]: yeast TOR pathway reporter LAP4-GFP change – cell-based, cherry picks, flow cytometry, mother/daughter gates, confirmation (AID 2271;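 active = GFP response above 150% of the DMSO control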;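 note: ratio of sample to DMSO plate mean so 100% equals DMSO level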). The note with it: S. cerevisiae LAP4-GFP strain, 3 h, at 10 µM, stronger effect = higher value, 100 means same as DMSO control. The procedure, abridged:
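System: Alexa 633-stained baker's yeast GFP-fusion strain / Medium: synthetic complete (SC) yeast growth medium / Doses: compound at 10 µM, single point / Times: 3 h treatment at 30 °C with rotation / Detection: HT flow cytometry, GFP fluorescence channel / Benchmarks: DMSO-only negative wells, rapamycin 400 ng/mL positive wells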
In general terms: A flow cytometer gives signals particle by particle.

Assay [3] is described as follows: TOR pathway reporter MEP2-GFP, retest of hits – S. cerevisiae, flow cytometry GFP, cherry picks, confirmation (AID 2272;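 active = GFP response above 150% of the DMSO control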;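 note: ratio of well signal to plate DMSO mean so 100% equals DMSO level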). The note with it: S. cerevisiae MEP2-GFP strain, 3 h, at 10 µM, stronger effect = higher value.
Assay [4] in a line: yeast AGP1-GFP fluorescence change, single-dose – cell-based, flow cytometry, S. cerevisiae, cherry picks, confirmation (AID 2273).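 Note: median GFP channel fluorescence over the whole cell population gate.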 The note with it: S. cerevisiae AGP1-GFP strain, 3 h, at 10 µM.
The nature of assay [5]: TOR pathway CIT2 reporter hit retest – S. cerevisiae, GFP fusion, cherry picks, mother/daughter gates, confirmation (AID 2274). The conditions noted are these: S. cerevisiae CIT2-GFP strain, flow cytometry, 3 h, at 10 µM, stronger effect = higher value.
Where [6] appears, read: measured here: daughter cell gate.
Where [7] appears, read: measured here: mother cell gate.
Setting [8] is: measured here: daughter cell gate response.
The mark [9] stands for this setting: measured here: mother cell gate response.

On to `COc1cc(NC(=O)c2c(OC)cccc2OC)ccc1NC(=O)c1cc2ccccc2o1`, for which the GFP response vs DMSO is 96% (inactive) in assay [1], 95.5% in assay [1] (setting [6]), 96.5% in assay [1] (setting [7]) and 102% (inactive) in assay [3]. The GFP response relative to DMSO in assay [2] was 109% (inactive); in assay [2] (setting [8]), 104%; in assay [2] (setting [9]) it was 108%. In addition, the GFP response, % of DMSO in assay [4] is 95.4% (inactive); in assay [5] it was 96.4% (inactive); in assay [5] (setting [6]) it was 98.3%; in assay [5] (setting [7]), 93.3%.
Regarding `Cc1ccc(S(=O)(=O)c2ccc([N+](=O)[O-])cn2)cc1`, the GFP response vs DMSO in assay [1] was 93.2% (inactive); in assay [1] (setting [6]), 99.5%; in assay [1] (setting [7]), 84.5%; in assay [3] it was 139% (inactive). Besides, the GFP response relative to DMSO in assay [2] was 185% (active); in assay [2] (setting [8]) it was 156%; in assay [2] (setting [9]) it was 177%. Also, the GFP response, % of DMSO in assay [4] is 115% (inactive); in assay [5], 103% (inactive); in assay [5] (setting [6]) it was 114%; in assay [5] (setting [7]), 93.4%.
For the molecule `CC1=NNC(=O)/C1=C\c1cn(-c2ccccc2)nc1-c1ccccc1`, the GFP response vs DMSO was 98% (inactive) in assay [1], 82.8% in assay [1] (setting [6]), 95.5% in assay [1] (setting [7]) and 110% (inactive) in assay [3]. Also, the figures for the GFP response relative to DMSO in assay [2], in assay [2] (setting [8]) and in assay [2] (setting [9]) were 242% (active), 164% and 236%, respectively. In addition, the GFP response, % of DMSO in assay [4] was 124% (inactive); in assay [5] it was 115% (inactive); in assay [5] (setting [6]) it was 93.7%; in assay [5] (setting [7]), 104%.
`Cc1nnc(NC(=O)c2ccc(S(=O)(=O)N3CCCCCC3)cc2)o1`: the GFP response vs DMSO was 99.4% (inactive) in assay [1], 99.3% in assay [1] (setting [6]), 100% in assay [1] (setting [7]) and 101% (inactive) in assay [3]. The GFP response relative to DMSO in assay [2] is 97% (inactive); in assay [2] (setting [8]) it was 97.5%; in assay [2] (setting [9]) it was 97.3%. Besides, the GFP response, % of DMSO was 99% (inactive) in assay [4], 100% (inactive) in assay [5], 103% in assay [5] (setting [6]) and 96.8% in assay [5] (setting [7]).
With `O=C(Nc1cccc(O)c1)c1ccccc1`, the GFP response vs DMSO was 94.6% (inactive) in assay [1], 96.1% in assay [1] (setting [6]), 96.4% in assay [1] (setting [7]) and 98.3% (inactive) in assay [3]. Moreover, the values for the GFP response relative to DMSO in assay [2], in assay [2] (setting [8]) and in assay [2] (setting [9]) were 95.4% (inactive), 97.6% and 95.1%, respectively. Besides, the GFP response, % of DMSO was 101% (inactive) in assay [4], 98.3% (inactive) in assay [5], 101% in assay [5] (setting [6]) and 97.3% in assay [5] (setting [7]).
For the molecule `Cc1cccn2c(=O)c(/C=C(\C#N)C(=O)NCc3ccccc3)c(N3CCC(C(N)=O)CC3)nc12`, the GFP response vs DMSO was 98.7% (inactive) in assay [1], 99% in assay [1] (setting [6]), 97.5% in assay [1] (setting [7]) and 101% (inactive) in assay [3]. In addition, the results for the GFP response relative to DMSO in assay [2], in assay [2] (setting [8]) and in assay [2] (setting [9]) were 101% (inactive), 102% and 101%, respectively. Also, the GFP response, % of DMSO in assay [4] is 104% (inactive); in assay [5], 101% (inactive); in assay [5] (setting [6]), 103%; in assay [5] (setting [7]), 103%.
With `CCCC(=O)c1ccc(N2CCN(C(=O)c3ccc(Br)cc3)CC2)c(F)c1`, the GFP response vs DMSO in assay [1] was 101% (inactive); in assay [1] (setting [6]) it was 95.9%; in assay [1] (setting [7]), 94%; in assay [3], 102% (inactive). Also, the GFP response relative to DMSO is 102% (inactive) in assay [2], 99.2% in assay [2] (setting [8]) and 99.3% in assay [2] (setting [9]). The GFP response, % of DMSO was 100% (inactive) in assay [4], 105% (inactive) in assay [5], 105% in assay [5] (setting [6]) and 99.7% in assay [5] (setting [7]).
As for `CCOC(=O)c1sc(NC(=O)CN2C(=O)c3cccc4cccc(c34)C2=O)nc1C`, the GFP response vs DMSO in assay [1] was 96.6% (inactive); in assay [1] (setting [6]), 98.1%; in assay [1] (setting [7]), 96.9%; in assay [3] it was 100% (inactive). Moreover, the GFP response relative to DMSO in assay [2] was 87.6% (inactive); in assay [2] (setting [8]), 86.4%; in assay [2] (setting [9]), 87.6%. Moreover, the GFP response, % of DMSO was 98.3% (inactive) in assay [4], 98.3% (inactive) in assay [5], 101% in assay [5] (setting [6]) and 97.3% in assay [5] (setting [7]).
As for `C[n+]1ccc(/C=C/c2c[nH]c3ccc(F)cc23)cc1`, the GFP response vs DMSO in assay [1] is 101% (inactive); in assay [1] (setting [6]) it was 99.5%; in assay [1] (setting [7]), 102%; in assay [3] it was 120% (inactive). Moreover, the GFP response relative to DMSO is 113% (inactive) in assay [2], 110% in assay [2] (setting [8]) and 115% in assay [2] (setting [9]). In addition, the GFP response, % of DMSO in assay [4] is 104% (inactive); in assay [5] it was 110% (inactive); in assay [5] (setting [6]) it was 108%; in assay [5] (setting [7]), 112%.
On to `CCCN1CCN(C(=O)c2oc3ccccc3c2NC(=O)COc2ccc(OC)cc2)CC1`, for which the GFP response vs DMSO is 98.6% (inactive) in assay [1], 100% in assay [1] (setting [6]), 99.8% in assay [1] (setting [7]) and 102% (inactive) in assay [3]. Besides, the GFP response relative to DMSO in assay [2] was 95.4% (inactive); in assay [2] (setting [8]) it was 96%; in assay [2] (setting [9]) it was 95.1%. The GFP response, % of DMSO in assay [4] was 98.1% (inactive); in assay [5] it was 105% (inactive); in assay [5] (setting [6]), 106%; in assay [5] (setting [7]) it was 106%.
Turning to `CCN(CC)S(=O)(=O)c1cccc(C(=O)NCC(c2ccccc2)N(C)C)c1` (centres undefined), the GFP response vs DMSO in assay [1] was 99.7% (inactive); in assay [1] (setting [6]), 102%; in assay [1] (setting [7]), 98.5%; in assay [3], 106% (inactive). Besides, the GFP response relative to DMSO in assay [2] is 110% (inactive); in assay [2] (setting [8]) it was 111%; in assay [2] (setting [9]) it was 106%. In addition, the GFP response, % of DMSO in assay [4] is 104% (inactive); in assay [5], 104% (inactive); in assay [5] (setting [6]), 106%; in assay [5] (setting [7]), 98%.
For the molecule `Cc1cccn2c(=O)c(/C=C(\C#N)C(=O)NCc3ccco3)c(N3CCCCCC3)nc12`, the GFP response vs DMSO in assay [1] is 97% (inactive); in assay [1] (setting [6]), 97.3%; in assay [1] (setting [7]), 97.2%; in assay [3], 97.8% (inactive). Further, the values for the GFP response relative to DMSO in assay [2], in assay [2] (setting [8]) and in assay [2] (setting [9]) were 96.2% (inactive), 95.6% and 98.3%, respectively. Further, the GFP response, % of DMSO in assay [4] is 95.4% (inactive); in assay [5], 90% (inactive); in assay [5] (setting [6]) it was 89.9%; in assay [5] (setting [7]), 86.9%.
Take `C=CCOc1ccccc1C(=O)/C=C1/C(=O)Nc2ccccc21`: the GFP response vs DMSO is 101% (inactive) in assay [1], 102% in assay [1] (setting [6]), 95% in assay [1] (setting [7]) and 94.7% (inactive) in assay [3]. Also, the GFP response relative to DMSO in assay [2] was 142% (inactive); in assay [2] (setting [8]) it was 130%; in assay [2] (setting [9]) it was 148%. The GFP response, % of DMSO is 100% (inactive) in assay [4], 91.5% (inactive) in assay [5], 95.6% in assay [5] (setting [6]) and 88.2% in assay [5] (setting [7]).
For `CC(C)(C)C(=O)C(Cl)C(=O)Nc1ccccc1` (centres undefined), the GFP response vs DMSO in assay [1] is 79.7% (inactive); in assay [1] (setting [6]) it was 89.6%; in assay [1] (setting [7]), 72.1%; in assay [3] it was 145% (inactive). For the same molecule, the values for the GFP response relative to DMSO in assay [2], in assay [2] (setting [8]) and in assay [2] (setting [9]) were 300% (active), 186% and 271%, respectively. In addition, the GFP response, % of DMSO in assay [4] is 135% (inactive); in assay [5], 126% (inactive); in assay [5] (setting [6]) it was 106%; in assay [5] (setting [7]), 115%.
